# Screens: PubChem, several laboratories
# pCIP destab: p/CIP-EGFP fusion destabilizers, primary screen, fluorescence, F442A cells; decrease of EGFP signal, % at 10 µM; 16 h; 290,000 compounds, 0.01% hits;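 active = EGFP signal decrease of at least 30% at 10 µM or well 3 SD below plate mean, unless failing retest; inactive = the rest, including hits failing retest or dose response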
# ABCB6 inh MLPCN: ABCB6 transporter inhibitors, primary screen, K562-ABCB6 cells, flow cytometry, MLPCN library | K562-ABCB6 porphyrin accumulation, 1 h; stronger effect = lower value | AID 602162, 2011 | ATP-binding cassette sub-family B member 6 (Homo sapiens), Q9NP58 | fluorescence ratio to DMSO, % at 10 µM | 360,000 compounds, 0.19% hits;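 active = fluorescence ratio to DMSO below 75%, the collection mean minus 3 SD; inconclusive = too few cells collected in the well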;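 also: signal is porphyrin accumulated inside mitochondria; 100% equals median channel fluorescence of DMSO control wells; lower ratio means ABCB6 inhibition with less porphyrin fluorescence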
# Target sequence (Q9NP58 whole entry, looked up): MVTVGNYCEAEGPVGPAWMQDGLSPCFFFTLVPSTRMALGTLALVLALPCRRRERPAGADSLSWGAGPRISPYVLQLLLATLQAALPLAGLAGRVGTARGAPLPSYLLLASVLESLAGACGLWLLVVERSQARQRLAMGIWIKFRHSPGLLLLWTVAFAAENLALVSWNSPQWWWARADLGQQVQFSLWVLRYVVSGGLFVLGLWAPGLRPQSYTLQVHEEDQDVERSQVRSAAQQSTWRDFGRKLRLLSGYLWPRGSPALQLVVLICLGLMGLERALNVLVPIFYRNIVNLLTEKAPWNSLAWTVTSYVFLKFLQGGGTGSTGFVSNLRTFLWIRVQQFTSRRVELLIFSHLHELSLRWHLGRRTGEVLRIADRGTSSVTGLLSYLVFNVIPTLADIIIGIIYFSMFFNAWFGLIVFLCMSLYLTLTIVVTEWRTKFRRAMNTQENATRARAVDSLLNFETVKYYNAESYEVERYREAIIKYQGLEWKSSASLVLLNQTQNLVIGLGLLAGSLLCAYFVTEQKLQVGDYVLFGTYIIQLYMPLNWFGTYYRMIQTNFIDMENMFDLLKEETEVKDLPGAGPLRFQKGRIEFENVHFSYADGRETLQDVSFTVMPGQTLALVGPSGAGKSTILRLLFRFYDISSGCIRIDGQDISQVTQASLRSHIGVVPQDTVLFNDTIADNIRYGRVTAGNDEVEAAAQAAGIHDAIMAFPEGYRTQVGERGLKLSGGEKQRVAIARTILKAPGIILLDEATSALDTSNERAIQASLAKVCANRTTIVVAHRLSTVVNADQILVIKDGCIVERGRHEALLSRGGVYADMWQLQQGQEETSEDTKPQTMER
# Dynein transport: inhibitors of GR-EGFP nuclear translocation, primary screen, dynein cargo transport inhibitor project, imaging, high-content, 3617.4 mouse cells. test concentration mostly 20 µM; stimulated with dexamethasone, 1 µM; stronger effect = lower value. z-score, hits read low. 220,000 compounds, 0.47% hits;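 active = plate z-score of nuclear minus cytoplasmic receptor signal below a set negative limit, without overly bright fluorescence or cell loss, cut at about -3.5 in these data, passing the limit was not always enough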;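 also: z-score of nuclear minus cytoplasmic ring GR-EGFP intensity difference per well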
#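 Schedule: 48 h induction, then 1 h compound, then 30 min agonist, 37 °C. Buffer or medium: tetracycline-free induction medium containing charcoal-stripped FBS. Reagent: 1.0 µM final dexamethasone stimulus. Evaluation: nuclear versus cytoplasmic GR-EGFP signal, averaged per well. Signal: high-content fluorescence imaging after fixation.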
# KCC2 mod: KCC2 cotransporter modulators, thallium flux, primary screen, cell-based, HEK293 KCC2, FluoZin-2 fluorescence, MLSMR; Solute carrier family 12 member 5 (Homo sapiens), Q9H2X9; KCC2 cells, thallium flux FluoZin-2 fluorescence; B-score of Tl+ flux slope (higher = more flux/activation; lower = inhibition) at 10 µM; 190,000 compounds, 2.2% hits; AID 1456, 2008;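 active = thallium flux slope and its plate-corrected score both differing from the plate sample mean at a set confidence after two filtering rounds, in either direction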;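 also: slope of fluorescence scaled to starting intensity during 10 to 20 s after thallium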
# V-ATPase pHluor: regulators of yeast V-ATPase proton pumping, primary screen, pHLuorin cytosolic pH fluorescence. S. cerevisiae. response, % at 10 µM. 350,000 compounds, 0.37% hits; in the data active = response mostly above about 7.3%, no sharp cut-off; inactive = mostly below about 5.4%; also: actives read high
# KCC2 sec1: KCC2 modulators in sodium-free buffer, confirmation, cell-based, HEK293 KCC2, thallium flux, secondary assay; shares compounds with KCC2 mod; FluoZin2 fluorescence; stronger effect = higher value; normalised thallium flux (F/F0 slope) at 10 µM; 3,700 compounds, 15% hits; AID 1713, 2009;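 active = thallium flux slope above the same plate's solvent-only control mean plus 3 SD; inconclusive = the two replicate wells disagree; inactive = no significant difference from solvent-only control wells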
# KCC2 bumet counter: thallium flux persisting under bumetanide in KCC2 cells, confirmation, counter-screen for KCC2 modulator project, cell-based, HEK293 KCC2, FluoZin2, secondary assay 3; 3,700 compounds, 49% hits; shares compounds with KCC2 mod; AID 1714, 2009; HEK293-KCC2 + bumetanide/ouabain; stronger effect = higher value; normalized thallium flux at 10 µM;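 active = thallium entry rate above the same plate's blocked-transporter control wells by more than 3 SD; inconclusive = the two repeat wells disagree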;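 also: raw slope of fluorescence over initial fluorescence between 10 and 20 s after thallium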
# KCC2 sec2: KCC2 modulators without ouabain present, confirmation, cell-based, HEK293 KCC2, thallium flux, FluoZin2, secondary assay 2. shares compounds with KCC2 mod. thallium flux FluoZin2 fluorescence; actives lie on both sides; F/F0 rise rate, 10–20 s post-thallium. normalized thallium flux at 10 µM. 3,700 compounds, 23% hits. AID 1715, 2009;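 active = thallium flux slope more than 3 SD above or below the plate's solvent-only control mean, mostly below; inconclusive = the two repeat wells disagreed; inactive = no significant shift from solvent-only controls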;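 also: raw slope with 0.1% DMSO as baseline and bumetanide as block control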
# HEK293 Tl flux: thallium flux modulation in parental HEK cells, confirmation, counter-screen for KCC2 modulator project, cell-based, counterscreen 1. thallium flux rate (normalised fluorescence) at 10 µM. shares compounds with KCC2 mod. 3,700 compounds, 46% hits. AID 1716, 2009. HEK293 parental cells, thallium flux FluoZin2, ouabain; baseline-ratio fluorescence slope, 10–20 s after thallium;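 active = thallium flux rate significantly above the same plate's solvent-only control wells, beyond their mean plus 3 SD; inconclusive = the two replicate wells gave conflicting results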
# KCC2 ouabain: KCC2 inhibitors and activators, ouabain retest, confirmation, HEK-KCC2 cells | shares compounds with KCC2 mod | HEK293-KCC2, thallium flux FluoZin2 fluorescence; bidirectional: low = inhibitor, high = activator | raw Tl+ flux slope (below DMSO = inhibition, above = activation) at 10 µM | 3,700 compounds, 48% hits | AID 1717, 2009;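 active = thallium flux slope beyond 3 SD from same-plate DMSO control mean in most replicates, usually higher, sometimes lower; inconclusive = repeat tests gave conflicting results; inactive = no significant difference from controls in most replicates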;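 also: slope of initial-normalized fluorescence between seconds 10 and 20 after thallium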
# HEK293 Tl flux2: native HEK Tl+ uptake effects, second counter-screen – HEK cells, counterscreen 2, counter-screen for KCC2 modulator project, confirmation; shares compounds with KCC2 mod; thallium flux slope at 10 µM; 3,700 compounds, 33% hits; HEK293 parental, thallium flux FluoZin-2 fluorescence slope;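 active = thallium flux slope above the same plate's solvent-control mean plus 3 SD in both duplicate wells; inconclusive = duplicate wells that disagreed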;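 also: run without ouabain in cells lacking the KCC2 cotransporter; slope of fluorescence scaled to its starting value between 10 and 20 s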
# * = called active by the depositor; ? = inconclusive; . = no result shown. The entries come from a sample that favours hits as a whole.
SMILES,pCIP destab,ABCB6 inh MLPCN,Dynein transport,KCC2 mod,V-ATPase pHluor,KCC2 sec1,KCC2 bumet counter,KCC2 sec2,HEK293 Tl flux,KCC2 ouabain,HEK293 Tl flux2
O=C(NNC(=O)C1CC1)c1cc(=O)[nH]c2ccccc12,.,99.0,.,.,3.4,.,.,.,.,.,.
CCOc1ccccc1/C=N/NC(=O)c1c(C)nc2ccc(Br)cn12,-6.6,97.0,.,.,-2.6,.,.,.,.,.,.
CC(=O)C1CCC2C3CCC4CC(=O)CCC4(C)C3C=CC12C (stereo not given),.,93.0,.,.,1.3,.,.,.,.,.,.
COc1ccc(Cl)cc1NC(=O)CCc1ccccc1,8.2,95.0,-0.483,-0.455,-1.1,.,.,.,.,.,.
O=C(c1cccs1)N1CCCC(c2nc3c(nnn3Cc3c(Cl)cccc3Cl)c(=O)[nH]2)C1 (stereo not given),-5.4,96.0,.,.,-0.5,.,.,.,.,.,.
CSc1nnc(NC(=O)c2nc(S(=O)(=O)Cc3cccc(C)c3)ncc2Cl)s1,-31.4,106.0,.,.,2.2,.,.,.,.,.,.
O=C(Nc1ccccc1)c1cccc(Cn2cc(C(F)(F)F)ccc2=O)c1,-7.8,104.0,2.15,-0.00124,-4.9,.,.,.,.,.,.
O=C(Nc1ccnn1C1CCN(Cc2ccc(O)c(Cl)c2)CC1)C1CCCC1,-1.3,96.0,.,.,-2.1,.,.,.,.,.,.
CC(C)OCCCN(C)C1CCN(S(=O)(=O)c2ccc(-c3cc(C(F)(F)F)no3)s2)CC1,8.1,104.0,.,.,-6.1,.,.,.,.,.,.
COC(=O)C1C(=O)C2=C(CC1C)NC(C)=C(C(=O)OC(C)C)C2c1ccc(C)o1 (stereo not given),1.3,88.0,-0.184,.,-3.4,0.0092,0.00541,0.0294,0.00707,0.0203,0.00924
O=C1N(Cc2ccc(F)cc2)CCN1c1ccc(F)cc1,6.7,103.0,-0.782,-3.34*,-2.4,0.00665,?,0.0304,0.0112*,?,0.0116
c1ccc(-c2noc(-c3ccccc3-c3ccccc3)n2)cc1,0.1,102.0,0.311,5.63*,4.6,0.00644,0.00374,0.0324,0.00737,0.0194,0.0103
CCOc1cc(-c2noc(CCCC(N)=O)n2)cc(Br)c1OC,-11.3,94.0,0.242,4.46*,-1.2,0.00727,?,0.0284,0.00741,0.0193,0.00998
Fc1ccc(CSc2ncnc3sc4c(c23)CCCC4)cc1,-12.8,98.0,-0.00932,1.4,1.3,.,.,.,.,.,.
CCC(c1nnnn1Cc1cccs1)N1CCN(c2nc3ccccc3s2)CC1 (stereo not given),-18.7,92.0,-0.58,-3.99*,-1.9,0.00687,0.00412,?,0.00633*,0.0138*,0.0113
COc1cccc(/C=N/NC(=O)c2c(C)nc3ccc(Br)cn23)c1O,-4.0,97.0,-0.888,-3.37*,1.2,0.00692,0.0043,0.0275,0.00563,0.0158*,0.0088
